# Only some compounds are listed: those with a hit (about 3.3% of all), similar ones and a draw of the others.
# IL1B NFkB inh – blocks IL-1B driven NFkB nuclear translocation in HUVEC cells. HUVEC IL-1B NFkB p65 nuclear translocation imaging. AID 796. inhibition, % at 2 µM. 94,000 tested, 0.43% active;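 active = inhibition above about 30% together with a positive call from visual inspection of the well image, limit read from the data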;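 also: nuclear over cytoplasmic p65 intensity ratio measured by imaging; 0% = IL-1B stimulated DMSO wells and 100% = unstimulated DMSO wells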
# NFkB transloc pot – enhances IL-1B driven NFkB nuclear translocation | AID 819 | HUVEC IL-1B NFkB p65 nuclear translocation imaging | activation, % at 2 µM | 94,000 tested, 0.3% active;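 active = activation above 40%, about the mean plus 3 SD, also judged a hit on visual image review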;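 also: percent activation is computed from the nuclear over cytoplasmic p65 intensity ratio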
# HUVEC tox IL1B – HUVEC cytotoxicity counter-screen, IL-1B stimulated; 94,000 tested, 0.41% active; HUVEC cell count loss, Hoechst imaging; cell count reduction, % at 2 µM;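 active = cell count reduction more than 3 SD above the screen-wide mean, cut at about 70% in these data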;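 also: normalized per plate to untreated control cells as the no-loss baseline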
# Rev-RRE block – HIV Rev-RRE protein-RNA interaction inhibition; P05866; Rev peptide-RRE RNA binding, FRET; inhibition, % at 8 µM; 97,000 tested, 0.79% active;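 active = inhibition above the screen-wide mean plus 3 SD, cut at about 35% in these data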;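 also: 0% = median DMSO wells and 100% = median Neomycin B control wells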
# Target sequence (P05866 whole entry, looked up): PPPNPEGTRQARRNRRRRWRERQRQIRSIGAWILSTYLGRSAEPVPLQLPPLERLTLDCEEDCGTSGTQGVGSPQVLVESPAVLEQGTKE
#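 System: Cy5-labelled duplex RRE RNA binding fluorescein-labelled HIV Rev peptide; Signal: fluorescein-to-Cy5 FRET, 480 nm excitation; Also added: labelled Rev peptide; Compound: one concentration, 8 µM nominal; Buffer or medium: HEPES pH 7.5 salt buffer with EDTA; Read-out: % inhibition of FRET ratio versus controls; Schedule: 5 min preincubation and 15 min binding, 25 °C.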
# FAK blocker – inhibitors of human focal adhesion kinase. AID 727. Q05397. inhibition, %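 (tested at 7 µM)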. 97,000 tested, 0.84% active. biochemical FAK kinase activity assay; in the data active = inhibition above about 19%;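 also: 0% = DMSO and 100% = reference compound high control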
# Measles CPE – protection of cells from measles virus; Measles virus-infected cells, CPE protection, absorbance; protection (pct of control), % at 4 µM; 140,000 tested, 1.5% active; AID 841; in the data active = protection mostly above about 24%, no sharp cut-off; inactive = mostly below about 26%
# Active calls of the source: *; / = not tested or not shown; [ ] = remark or other dose.
SMILES,IL1B NFkB inh,NFkB transloc pot,HUVEC tox IL1B,Rev-RRE block,FAK blocker,Measles CPE
CN(C)c1ccc(/C=[N+](\[O-])C2N(c3ccccc3)C(=S)SC2(C)C)cc1 (stereo not given),/,/,/,/,/,5.3
CN(C)CCN(C)Cc1ccccc1Sc1cccc2ccccc12,/,/,/,/,/,9.4
O=c1c2[nH]c3ccccc3c2ncn1Cc1cccnc1,-50.1,50.1*,0.9,1.9,-0.8,6.4
O=C(c1cn(-c2ccccc2)nc1-c1ccc(F)cc1)N1CCCCC1,/,/,/,/,/,2.2
CC(=O)N1C(=O)C(=C2C=C(C)OC(C)=C2)c2ccccc21,-1.8,1.8,-11.4,110.2*[fluorescence artefact?],6.7,3.3
CCCC(=O)Nc1cc(C(=O)O)ccc1S(=O)(=O)c1ccc(Cl)cc1,/,/,/,/,/,4.4
CCCCC(=O)NC(=S)Nc1c(C)cc(Br)cc1C,/,/,/,/,/,4.9
O=C(COC(=O)C1CC2C=CC1C2)NCc1ccc(F)cc1 (stereo not given),/,/,/,/,/,12.6
CCOc1cc(C)c(C(C)C)cc1S(=O)(=O)NCc1ccccn1,100.3*,-100.3,84.6*,-0.3,2.0,29.7
C=CCc1cc(Cl)ccc1OCCCNC(C)C,/,/,/,/,/,3.1
Cc1cccc2c(=O)cc(C)n(CC(=O)N3CCCCC3)c12,-11.4,11.4,-16.7,6.3,3.2,6.0
O=C(NC1CCCC1)C(c1ccccc1)N(C(=O)c1ccno1)c1cccnc1 (stereo not given),-31.4,31.4,-7.5,-3.8,-1.0,0.4
COc1ccc(/C=C/C(=O)NCCc2ccc(S(N)(=O)=O)cc2)cc1,/,/,/,/,/,56.1*
O=C(COC(=O)c1ccccc1C(=O)c1ccc(Cl)cc1)NC(c1ccccc1)c1ccccc1,/,/,/,/,/,3.6
CC(=O)NCC(=O)OC(C(=O)c1ccccc1)c1ccc(Cl)cc1 (stereo not given),/,/,/,/,/,4.4
COC(=O)c1ccc(CC(=O)c2c(C)cc(O)cc2O)o1,-4.2,4.2,18.2,0.6,0.9,3.1
CCCCn1ccnc1C(=O)c1cc(S(=O)(=O)N2CCOCC2)ccc1C,54.8*,-54.8,-11.9,7.9,0.7,0.1
Nc1c(CO)nnn1-c1ccccc1,/,/,/,/,/,8.1
O=[N+]([O-])c1ccc(/C=N/Nc2nc(N3CCCCCC3)nc(N3CCCCCC3)n2)o1,15.6,-15.6,-14.4,45.9*,3.7,31.8
CN1c2ccccc2C(O)=C(C(=S)Nc2ccc(F)c(Cl)c2)S1(=O)=O,2.4,-2.4,4.5,4.7,-0.9,40.7*
COC(=O)c1ccc(COC(=O)c2ccc(SC)cc2OC)cc1,/,/,/,/,/,9.8
O=C(N/N=C/c1cc(Cl)ccc1O)C(=O)Nc1ccccc1OC(F)(F)C(F)F,/,/,/,/,/,9.8
COc1ccc(C(=O)N2CCN(c3ccc(C)cc3)CC2)cc1OC,2.3,-2.3,0.6,3.6,2.8,1.8
O=C(CC(=O)c1cc(Cl)ccc1O)c1ccccc1,-11.4,11.4,89.1*,7.6,4.4,10.7
CCN1CC=C2C(C1)C(c1ccc(Cl)s1)C(C#N)=C(N)C2(C#N)C#N (stereo not given),-6.0,6.0,4.9,86.8*[fluorescence artefact?],-7.7,6.9
SMILES,IL1B NFkB inh,NFkB transloc pot,HUVEC tox IL1B,Rev-RRE block,FAK blocker,Measles CPE
CC(=O)NS(=O)(=O)c1ccc(NC(=O)COc2ccc(C(=O)c3ccccc3)cc2)cc1,/,/,/,/,/,9.8
CCn1ncc(Br)c1C(=O)Nc1sc2c(c1C(N)=O)CCC2,6.3,-6.3,-16.3,11.9,-3.0,33.4*
COc1ccccc1N=c1oc2cc(O)ccc2cc1C(N)=O,-8.7,8.7,0.3,62.7*,6.9,7.0
CCC1CCCCN1C(=O)CSc1nnc(-c2ccc(Cl)cc2)o1 (stereo not given),-3.8,3.8,7.1,9.3,0.5,24.4
CCOC(=O)/C=C/C(=O)Nc1ccccc1C(=O)NC1CCCCC1,/,/,/,/,/,2.4
O=[N+]([O-])c1cc(/C=N/O)ccc1SCc1ccccc1,-17.2,17.2,5.1,-1.8,-3.3,75.5*
Cc1ccccc1-n1c(SCC(=O)N/N=C/c2sccc2C)nc2ccccc2c1=O,/,/,/,/,/,13.9
Cc1csc(NC(=O)c2ccco2)n1,-43.6,43.6*,-24.2,5.2,-1.6,2.4
COC(=O)C1(C)Nc2ccccc2C(=O)N1c1ccccc1C (stereo not given),-23.4,23.4,17.5,10.9,6.6,40.6*
Cc1ccccc1NC(=O)Cc1nc(CCl)cs1,/,/,/,/,/,41.8*
CCn1c(SCC(=O)NCc2cccs2)nnc1-c1ccncc1,-24.8,24.8,2.3,2.9,-0.4,11.7
O=C(N/C(=C/c1cn(-c2ccccc2)nc1-c1ccccc1)C(=O)N1CCOCC1)c1ccc(Cl)cc1Cl,/,/,/,/,/,3.2
CCC(c1nnc(SCC(=O)N2CC3(C)CC2CC(C)(C)C3)o1)N(C)C (stereo not given),-6.9,6.9,-23.2,4.0,-0.4,47.8*
CN(C)Cc1cnc2ccc(Cl)cn12,97.3*,-97.3,86.8*,3.4,-5.8,8.4
COc1cc(/C=N/NC(=O)CSc2nc3ccccc3n2C)cc(OC)c1OC,/,/,/,/,/,10.3
C=CCN1C(=O)S/C(=C\c2ccc(N3CCOCC3)cc2C)C1=O,4.5,-4.5,-14.9,39.5*,-0.9,4.7
N#CCSCC(=O)Nc1ccc(F)cc1,3.4,-3.4,-10.7,0.2,1.1,53.7*
O=[N+]([O-])c1ccc(N2CCOCC2)cc1NC(c1ccccc1)c1ccccc1,/,/,/,/,/,45.2*
O=C(c1ccccc1)N1CCCCC(S(=O)(=O)c2ccc3ccccc3c2)C1=O (stereo not given),-4.4,4.4,-12.5,9.6,0.6,1.1
CN(c1ccccc1)S(=O)(=O)c1cccc(NC(=O)CSc2ncc(C(F)(F)F)cc2Cl)c1,/,/,/,/,/,5.7
Cc1ccc(C)c(S(=O)(=O)N2CC(=O)N(CCc3ccccc3)C(=O)C2)c1,/,/,/,/,/,1.7
CCSc1nnc(NC(=O)CSc2nnc(CNC(=O)c3ccc(OC)c(OC)c3)o2)s1,/,/,/,/,/,5.0
Cc1ccc2c(C)ccc(O)c2n1,1.1,-1.1,76.1*,3.4,0.7,15.3
COc1ccc(Cl)cc1N(CC(=O)NC(C)(C)C)S(=O)(=O)c1ccc(C)c([N+](=O)[O-])c1,/,/,/,/,/,11.2
COc1ccc(C2C(C(=O)OC(C)C)=C(C)N=c3s/c(=C\c4cccs4)c(=O)n32)cc1 (stereo not given),-4.2,4.2,-16.4,8.8,-5.2,44.7*
SMILES,IL1B NFkB inh,NFkB transloc pot,HUVEC tox IL1B,Rev-RRE block,FAK blocker,Measles CPE
CCOC(=O)c1c2c(n(C)c1C)C(=O)C(=O)c1ccc(Br)cc1-2,-13.9,13.9,37.2,4.2,40.3*,/
COc1cccc(C(=O)Nc2ccc(F)cc2F)c1,-34.7,34.7,-16.3,3.5,0.5,44.9*
COc1ccc(NC(=O)c2cc(S(=O)(=O)N(Cc3ccccc3)c3ccccc3)ccc2Cl)cn1,/,/,/,/,/,38.7*
COc1ccccc1NC(=O)C(C)NS(=O)(=O)c1ccccc1 (stereo not given),8.1,-8.1,73.3*,-0.6,-1.0,13.8
O=c1[nH]c2ccc(Cl)cc2c(-c2ccccc2)c1CN1CCOCC1,-112.9,112.9*,-2.8,4.2,3.4,4.6
CCOc1ccc(Nc2cc(C)nc(-n3nc(C)cc3C)n2)cc1,-6.0,6.0,0.5,4.9,-6.0,42.6*
COc1ccc(C2C(C(C)=O)=C(C)N=c3s/c(=C\c4ccc5c(c4)OCO5)c(=O)n32)c(OC)c1 (stereo not given),-12.6,12.6,94.4*,5.5,-0.6,/
COc1ccccc1NC(=O)CSc1c2c(nc3ccccc13)CCC2,/,/,/,/,/,27.3

# Source: PubChem BioAssay (several laboratories)
